Laboratory results taken from ChEMBL document CHEMBL1142121, “Triterpenoids from the floral spikes of Betula platyphylla var. japonica and their reversing activity against multidrug-resistant cancer cells” (J Nat Prod, 2007).
The source made the active and inactive calls. The rule behind the calls is not given here.

How the values were obtained:
MCF7 = assay: Cytotoxicity against human MCF7 cells after 48 hrs by MTT assay; format: cell-based; conditions: MCF7, 48 h
Procedure, shortened: (§1)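 MCF7 or COLO205 cells in RPMI1640 with 10% FBS, seeded at 5 × 10^3 cells and preincubated 24 h. Graded concentrations (DMSO final <0.5%) were then applied for 48 h at 37 °C, 5% CO2. Proliferation read by MTT. IC50 was the concentration halving absorbance versus vehicle-treated controls. Mean ± SE of 3–4 experiments.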

COLO 205 = assay: Cytotoxicity against human COLON205 cells after 48 hrs by MTT assay; format: cell-based; conditions: COLO 205, 48 h; procedure, shortened: as §1
K562 = assay: Cytotoxicity against human K562 cells after 48 hrs by MTT assay; format: cell-based; conditions: K562, 48 h
Procedure, shortened: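 K562 leukemia cells, 1 × 10^4 cells/well in medium with 10% FBS, preincubated 24 h. Test samples were then added at various concentrations (DMSO final <0.5%) for 48 h at 37 °C, 5% CO2. MTT assay. IC50 was 50% absorbance relative to vehicle controls. Mean ± SE from 3–4 experiments.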

[1] = Cytotoxicity against human doxorubicin-resistant K562/Adr cells after 48 hrs by MTT assay; format: cell-based
Procedure, shortened: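 Doxorubicin-resistant K562/Adr cells, maintained in RPMI1640/10% FBS containing 0.5 µM doxorubicin. Seeded at 1 × 10^4 cells/well, preincubated 24 h, then incubated 48 h at 37 °C, 5% CO2 with graded test concentrations (DMSO final <0.5%). MTT read-out. IC50 was 50% of vehicle-control absorbance. Mean ± SE, 3–4 experiments.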

[2] = Cytotoxicity against human doxorubicin-resistant K562/Adr cells in presence of 1 uM doxorubicin after 48 hrs by MTT assay; format: cell-based
KB = assay: Cytotoxicity against human KB cells after 48 hrs by MTT assay; format: cell-based
Procedure, shortened: (§2)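 KB and KB-C2 cells grown in DMEM with 10% FBS, with KB-C2 maintained with 2 µg/mL colchicine. 5 × 10^3 cells/well were preincubated 24 h, then exposed 48 h at 37 °C, 5% CO2 to graded concentrations (DMSO final <0.5%). MTT read-out. IC50 was the concentration giving 50% of vehicle-control absorbance. Mean ± SE of 3–4 experiments.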

[3] = Cytotoxicity against human colchicine-resistant KBC2 cells after 48 hrs by MTT assay; format: cell-based; conditions: KB-C2, 48 h; procedure, shortened: as §2
[4] = Cytotoxicity against human colchicine-resistant KBC2 cells in presence of 2.5 uM colchicine after 48 hrs by MTT assay; format: cell-based; conditions: KB-C2, 48 h
Procedure, shortened: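 Colchicine-resistant KB-C2 cells, maintained in DMEM/10% FBS with 2 µg/mL colchicine. Seeded at 5 × 10^3 cells/well, preincubated 24 h, then given graded test concentrations (DMSO final <0.5%) together with 2.5 µM colchicine for 48 h at 37 °C, 5% CO2. MTT read-out. IC50 was 50% of vehicle-control absorbance. Mean ± SE, 3–4 experiments.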

MDR = assay: Reversal of MDR against KBC2 cells assessed as reduction in cytotoxicity of colchicine at 5 ug/ml; format: functional, cell-based; conditions: Homo sapiens

Row | Compound | IC50 (MCF7) [µM] | IC50 (COLO 205) [µM] | IC50 (K562) [µM] | IC50 [1] [µM] | IC50 [2] [µM] | IC50 (KB) [µM] | IC50 [3] [µM] | IC50 [4] [µM] | Activity (MDR)
1 | CC(=O)O[C@@H]1CC[C@]2(C)[C@H]3CC[C@@H]4[C@@H]([C@]5(C)CC[C@H](C(C)(C)O)O5)CC[C@@]4(C)[C@]3(C)CC[C@H]2C1(C)C | 47.5 | 54.2 | 41.6 | 50.5 | 68.3 | 44.8 | 89.6 | 43.6 | 
2 | CC(C)(O)[C@H]1CC[C@@](C)([C@H]2CC[C@]3(C)[C@@H]2CC[C@@H]2[C@@]4(C)CC[C@@H](OC(=O)CC(=O)O)C(C)(C)[C@@H]4CC[C@]23C)O1 | 64.1 | 55.6 | 57.5 | 47.2 | 42.5 | 60.8 | 69.6 | 65.5 | 
3 | C=C(C)[C@@H](O)CC[C@](C)(O)[C@H]1CC[C@]2(C)[C@@H]1CC[C@@H]1[C@@]3(C)CCC(=O)C(C)(C)[C@@H]3CC[C@]12C | 73.1 | 58.8 | 40.2 | 35.9 | 50.4 | 70.2 | 78.5 | 29.8 | 
4 | CC(=O)O[C@@H]1C[C@@H]2[C@@]3(C)CC[C@@H](O)C(C)(C)[C@@H]3CC[C@@]2(C)[C@]2(C)CC[C@H]([C@]3(C)CC[C@H](C(C)(C)O)O3)[C@@H]12 | 34.2 | 36.7 | 27.5 | 15.4 | 15.3 | 36.5 | 25.7 | 3.5 | 
5 | CC(=O)O[C@@H]1C[C@@H]2[C@@]3(C)CC[C@@H](OC(C)=O)C(C)(C)[C@@H]3CC[C@@]2(C)[C@]2(C)CC[C@H]([C@]3(C)CC[C@H](C(C)(C)O)O3)[C@@H]12 | 78.4 | 58 | 26.2 | 33.2 | 23.9 | 35.1 | 62.2 | 3 | 
6 | COC(=O)CC(=O)O[C@@H]1CC[C@]2(C)[C@H]3CC[C@@H]4[C@@H]([C@]5(C)CCC(=O)O5)CC[C@@]4(C)[C@]3(C)CC[C@H]2C1(C)C | > 100 | > 100 | 47.2 | 56.1 | 26.5 | 58 | 30.4 | 3.3 | 
7 | CC(C)(O)[C@H]1CC[C@@](C)([C@H]2CC[C@]3(C)[C@@H]2CC[C@@H]2[C@@]4(C)CC[C@@H](O)C(C)(C)[C@@H]4CC[C@]23C)O1 | 57.9 |  | 48.5 | 73.9 | 45.2 | 43.4 | 55.3 | 28.6 | 
8 | C=C1CC[C@]2(C)CC[C@]3(C)[C@H](CC[C@@H]4[C@@](C)(CCC(=O)O)[C@H](C(=C)C)CC[C@]43C)[C@@H]2[C@H]1C | > 100 | > 100 | > 100 | > 100 | > 100 | > 100 | > 100 | > 100 | 
9 | C=C(C)[C@@H]1CC[C@]2(C)[C@H](CCC3=C4CC(C)(C)CC[C@]4(C)CC[C@]32C)[C@@]1(C)CCC(=O)O | 37.4 | 38.1 | 28 | 25.9 | 24.8 | 27.5 | 58 | 36.3 | 
10 | COC(=O)CC(=O)O[C@@H]1CC[C@]2(C)[C@H]3CC[C@@H]4[C@@H]([C@]5(C)CC[C@H](C(C)(C)O)O5)CC[C@@]4(C)[C@]3(C)CC[C@H]2C1(C)C | 63.6 | 57.2 | 35.4 | 31.1 | 41.1 | 64.2 | 87 | 13.6 | 
11 | C=C(C)[C@@H]1CC[C@]2(C(=O)O)CC[C@]3(C)[C@H](CC[C@@H]4[C@@]5(C)CCC(=O)C(C)(C)[C@@H]5CC[C@]43C)[C@@H]12 [BETUNOLIC ACID] | 49 | 36.8 | 16.1 | 73.5 | 48.4 | 3.8 | 2.3 | 0.64 | 
12 | CC1(C)[C@H](O)CC[C@]2(C)[C@H]3CC[C@@H]4[C@@H]([C@]5(C)CCC(=O)O5)CC[C@@]4(C)[C@]3(C)CC[C@@H]12 [CABRALEAHYDROXYLACTONE] | > 100 | > 100 | > 100 | > 100 | > 100 | > 100 | > 100 | 20.6 | 
13 | CC1(C)C(=O)CC[C@]2(C)[C@H]3CC[C@@H]4[C@@H]([C@]5(C)CCC(=O)O5)CC[C@@]4(C)[C@]3(C)CC[C@@H]12 [CABRALELACTONE] | 97.9 | > 100 | > 100 | > 100 | > 100 | 63.5 | > 100 | 28.5 | 
14 | CC(C)(O)[C@@H]1CC[C@@](C)([C@H]2CC[C@]3(C)[C@@H]2CC[C@@H]2[C@@]4(C)CCC(=O)C(C)(C)[C@@H]4CC[C@]23C)O1 [CABRALEONE] | > 100 | > 100 | > 100 | > 100 | > 100 | > 100 | > 100 | 62.4 | 
15 | CC(C)=CCC[C@](C)(O)[C@H]1CC[C@]2(C)[C@@H]1CC[C@@H]1[C@@]3(C)CCC(=O)C(C)(C)[C@@H]3CC[C@]12C [DIPTEROCARPOL] | > 100 | > 100 | > 100 | > 100 | > 100 | > 100 | > 100 | 38.2 | 
16 | CC(C)(O)[C@H]1CC[C@@]2(C)C1CC[C@]1(C)[C@@H]2CC[C@@H]2[C@@]3(C)CCC(=O)C(C)(C)[C@@H]3CC[C@]21C (stereo not given in full) [HYDROXYHOPANONE] | > 100 | 77.1 | > 100 | > 100 | > 100 | > 100 | > 100 | > 100 | 
17 | COC(=O)CC(=O)O[C@@H]1CC[C@]2(C)[C@H]3C[C@@H](OC(C)=O)[C@@H]4[C@@H]([C@]5(C)CC[C@H](C(C)(C)O)O5)CC[C@@]4(C)[C@]3(C)CC[C@H]2C1(C)C [METHYL PAPYRIFERATE] | 48.9 | 49.6 | 32.6 | 36.8 | 10.6 | 33.8 | 31.1 | 3.7 | Active
18 | C=C(C)[C@@H]1CC[C@]2(C)[C@H](CC[C@@H]3[C@@H]([C@]4(C)CC[C@H](C(C)(C)O)O4)CC[C@]32C)[C@@]1(C)CCC(=O)OC [METHYL SHOREATE] | 59.7 | 67.7 | 45.3 | 50.9 | 47.1 | 66.6 | 93.5 | 20.1 | 
19 | CC(C)(O)[C@H]1CC[C@@](C)([C@H]2CC[C@]3(C)[C@@H]2CC[C@@H]2[C@@]4(C)CCC(=O)C(C)(C)[C@@H]4CC[C@]23C)O1 [OCOTILLONE] | > 100 | > 100 | > 100 | > 100 | > 100 | > 100 | > 100 | 64.2 | 
20 | CC(=O)O[C@@H]1C[C@@H]2[C@@]3(C)CC[C@@H](OC(=O)CC(=O)O)C(C)(C)[C@@H]3CC[C@@]2(C)[C@]2(C)CC[C@H]([C@]3(C)CC[C@H](C(C)(C)O)O3)[C@@H]12 [PAPYRIFERIC ACID] | 71.7 | 52.2 | 47.6 | 42.5 | 34.5 | 47.8 | 66 | 60.1 | 
